The text below walks through data of PubChem BioAssay AID449763 (Sanford-Burnham Center for Chemical Genomics, 2010).

Structures are written as SMILES. Screen size: about 330,000 compounds; about 1,100 (0.33%) were called active.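 Rule for the calls: active = at 10 µM dose, activation of 40% or more, normalized to positive control; inactive = the rest.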 This excerpt belongs to a sample that is enriched for actives.

A short description of this experiment: PERK-eIF2a-CHOP pathway stimulators – cell-based, CHO-CHOP luciferase reporter, luminescence, uHTS, primary screen (AID 449763).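 Note: 100% = tunicamycin at 10 µg/mL and 0% = DMSO alone.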 The conditions noted are these: UPR activation, at 10 µM, hits give high values, percent of tunicamycin response over DMSO baseline. The procedure, abridged: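 Assay system: CHO-CHOP cells, stable luciferase reporter of PERK-eIF2a-CHOP signalling / Buffer or medium: F12 plus 10% serum / Compound dosing: one dose, 10 µM in 0.5% DMSO / Times: 6 h compound treatment, 37 °C / Technique: luciferase luminescence / Read-out: % reporter activation, DMSO baseline versus tunicamycin full activation / Benchmarks: tunicamycin and DMSO controls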
(In a reporter assay the amount or activity of a reporter protein is the signal.)
Take `O=C(CSc1nc(=O)n2ccccc2n1)Nc1ccc2c(c1)OCCO2`: the activation was 0.903% (inactive).
Next, `COc1cnc(-c2ccccn2)nc1Oc1ccc(C(C)(C)C)cc1`: 3.2% (inactive); `Cc1occc1C(=O)NC1CCCN(Cc2ccc(CC(C)C)cc2)C1` (configuration not stated): 1.93% (inactive).
Next, `NS(=O)(=O)c1ccc(CCNS(=O)(=O)c2cccc3cccnc23)cc1`: 0.112% (inactive); `COc1cccc(-n2c(SCC(=O)NC3CCCCC3)nc3n[nH]c(C)c3c2=N)c1`: -0.882% (inactive); `C[C@@H]1C[C@@H]2O[C@H]2/C=C\C=C\C(=O)Cc2c(Cl)c(O)cc(O)c2C(=O)O1`: 145% (active).
Next, `CN(CC(=O)NC1CCN(Cc2ccccc2)CC1)S(=O)(=O)c1ccc(Cl)s1`: -1.76% (inactive).
Regarding `COc1ccc(CNc2ncnc3ccccc23)cc1`, the activation was 5.16% (inactive).
Consider `COc1ccccc1OCCCCCCN1CCN(C)CC1`, for which the activation was -0.245% (inactive).
Then `CC(=O)c1ccc(Oc2cc(C)nc(-n3nc(C)cc3C)n2)cc1`, with -1.17% (inactive); and `COc1ccccc1P(=O)(c1ccccc1)c1ccccc1NC(C)=O` (configuration not stated), with -0.343% (inactive).
In the case of `Cc1nc2sc3c(c2c(=O)n1NC(=O)CCl)CCCC3`, the activation was 1.06% (inactive).
Next, `O=C(O)c1ccc(N/N=C/c2ccc3ncccc3c2)cc1`: -10.5% (inactive).
Next, `COc1ccccc1N1CCN(CC(=O)NCCc2ccc(S(N)(=O)=O)cc2)CC1`: -1.28% (inactive).
For `COc1ccc(C(=O)Nc2cc(S(=O)(=O)N3CCCC3)ccc2Cl)cc1`, the activation was 0.727% (inactive).
Next, `CSCCNCc1cn(-c2ccc(F)cc2F)nc1-c1ccccc1C`: -1.15% (inactive); `Cc1ccc(Nc2nc(N)nc(CN3CCN(Cc4ccccc4)CC3)n2)cc1Cl`: 0.453% (inactive); `O=C(Nc1ccc(S(=O)(=O)N2CCOCC2)cc1)c1ccc2ncsc2c1`: 2.81% (inactive).
Take `CC[C@H](C)C(=O)N[C@H]1CCCN1C(=O)/C=C/c1ccccc1`: the activation was -0.778% (inactive).
Next, `CC(C)CC(=O)N1CCC(O)(CS(=O)(=O)Cc2ccccc2)CC1`: -0.00639% (inactive); `O=C1Nc2cc(Cl)c(Cl)cc2N(O)N1c1ccccc1Cl`: 0.176% (inactive); `CSc1nnc(NC(=O)c2nc(S(=O)(=O)Cc3ccc(C)cc3)ncc2Cl)s1`: 72.6% (active).
With `Cn1nccc1NC(=O)Nc1ccc(OC(F)(F)F)cc1`, the activation was 0.489% (inactive).
Then `CS(=O)(=O)c1ccc(C(=O)OCC(=O)NNC(=O)COc2ccc(Cl)cc2)cc1`, with -0.907% (inactive).
`Clc1ccc(CN2CCCCCC2)cc1Cl`: the activation is 0.707% (inactive).
Next, `Brc1ccc2c(c1)[C@H]1OCC[C@H]1[C@@H](c1cccs1)N2`: -1.2% (inactive); `Cc1ccc(C(=O)N/C(=C/c2ccc(-c3cccc([N+](=O)[O-])c3)o2)C(=O)NCCCN(C)C)cc1`: -0.289% (inactive); `COCCN(Cc1cc2cc3c(cc2nc1Cl)OCO3)C(=O)c1cccc(C)c1`: 2.77% (inactive).
Next, `O=C(CCl)Nc1cccc(CP(=O)(c2ccccc2)c2ccccc2)c1`: 60.2% (active); `Cc1nn(CC#N)c(=O)n1N(C)c1ncc(C(F)(F)F)cc1Cl`: -1.47% (inactive); `O=[N+]([O-])c1ccccc1S(=O)(=O)Nc1cccc2cccnc12`: 428% (active).
As to `O=C(NCC12CC3CC(C1)CC(CNC(=O)N1CCCC1)(C3)C2)N1CCCC1`, the activation was -2.08% (inactive).
Next, `CC1CN(C(=O)c2ccc([N+](=O)[O-])s2)CC(C)O1` (configuration not stated): 1.2% (inactive); `O=C1C=C(c2cccc(Cl)c2)C[C@@H](c2ccc(F)cc2)C1`: -0.428% (inactive).
Next, `COc1ccccc1N=Cc1c(O)c2ccccc2oc1=O`: 130% (active).
Regarding `O=C1Nc2ccc(Br)cc2/C1=N/N=C/C1=C(N2CCOCC2)C(=C\c2ccccc2)/CC1`, the activation was 46.3% (active).
Next, `CC1=CC(C)(C)NC(=S)N1c1ccccc1`: 0.0762% (inactive).
Then `COc1cc(C(=O)N/C(=C\c2cn(C)c3ccccc23)C(=O)N2CCOCC2)cc(OC)c1OC`, with -0.204% (inactive).
`COc1ccc(-c2cc(C(F)(F)F)nc(S(C)(=O)=O)n2)cc1OC`: the activation was 106% (active).
Next, `COc1ccccc1-n1c(SCC(=O)O)nc2sc3c(c2c1=O)CCC3`: 1.38% (inactive); `CCOc1ccc(NC(=O)c2nc(SCC)ncc2Cl)cc1`: 0.746% (inactive).
Next, `O=C(NNc1cc(Cl)ccc1Cl)c1cccnc1Cl`: 0.393% (inactive); `Cc1cccc(CS(=O)(=O)c2ncc(Cl)c(C(=O)Nc3ccc(F)cc3)n2)c1`: 278% (active).
Next, `O=C(N/N=C/c1ccc(O)c(O)c1)C1c2ccccc2Oc2ccccc21`: 3.18% (inactive); `COc1ccc(N2CC(NS(=O)(=O)c3ccc4ccccc4c3)CC2=O)cc1` (configuration not stated): -0.659% (inactive); `C[C@H](CO)N1C[C@H](C)[C@@H](CN(C)C(=O)NC2CCCCC2)Oc2ccc(NC(=O)c3ccncc3)cc2C1=O`: 2.08% (inactive).
Regarding `COc1ccc(C(=O)NC2CC(C)(C)NC(C)(C)C2)cc1OC`, the activation is 0.193% (inactive).
Then `O=[N+]([O-])c1ccc(C=Nc2ccc(Cl)cc2Cl)s1`, with 112% (active).
Then `Cc1c(NC(=O)CSc2nnc(-c3cccnc3)n2N)c(=O)n(-c2ccccc2)n1C`, with 0.658% (inactive); and `COc1ccc(-c2c(C(C)=O)c(C)nc3sc4c(=O)n(-c5ccc(C)cc5)nnc4c23)cc1`, with -0.914% (inactive).
Then `Cn1cc(CN2CCCC(CO)C2)c(-c2ccc(Oc3ccccc3)cc2)n1` (configuration not stated), with -1.18% (inactive); and `COc1ccc(Cl)cc1S(=O)(=O)N1CCN(CC(=O)C(C)(C)C)CC1`, with -1.27% (inactive); and `COc1ccc(Nc2cc(C)nc(-n3nc(C)cc3C)n2)cc1`, with 62.8% (active).
With `CCCN(CCC)C(=S)Nc1cc(C(=O)OC)ccc1C(=O)OC`, the activation was 2.25% (inactive).
Then `Cn1cc(CN2CCC(C(O)CCc3ccccc3)CC2)c(-c2ccccc2F)n1` (configuration not stated), with -1.46% (inactive).
Next, `Cc1cc2c(cc1S(=O)(=O)NCc1ccc(Cl)cc1)OCC(=O)N2`: -0.754% (inactive); `CCOC(=O)c1c(NC(=O)CCl)sc(C(=O)N(CC)CC)c1C`: 48.1% (active); `O=C(N/N=C/c1cccnc1)c1ccc(NC(=O)c2ccc(F)cc2)cc1`: 1.11% (inactive).
Then `Cn1cccc1/C=N/NC(=O)c1ccc(OC(F)(F)C(F)F)cc1`, with 2.77% (inactive); and `O=C1CCN(C(=O)Nc2ccccc2)N1`, with -2.23% (inactive).
With `CC1=C(C(N)=O)C(c2ccc(Br)cc2)n2ncnc2N1` (configuration not stated), the activation is -1.48% (inactive).
Then `COc1cc(NC(=O)c2cncc(-c3ccc(C#N)cc3)c2)cc(C(=O)Nc2cccc(C(F)(F)F)c2)c1`, with 73.6% (active); and `O=S(=O)(c1ccc(SCc2ccc(Br)cc2)nc1)N1CCOCC1`, with 0.334% (inactive); and `CC1CCCC(C)N1C(=O)COC(=O)COc1ccccc1C#N` (configuration not stated), with -1.4% (inactive).
`Cn1c(-c2ccc(C(F)(F)F)cc2)cc2onc(-c3ccccc3)c2c1=O`: the activation was 5.2% (inactive).
As to `COc1cc(/C=C2/C(=O)ON=C2C)ccc1OCc1ccccc1F`, the activation is 66.3% (active).
Then `CCN(C(=O)CSc1nc(N)cc(=O)[nH]1)C1CCS(=O)(=O)C1` (configuration not stated), with 1.25% (inactive); and `COc1ccc(-c2cc(-c3ccc(N)cc3)nc(N)c2C#N)cc1OC`, with -0.472% (inactive); and `O=S(=O)(c1ccccc1)N(Cc1cccc(F)c1)c1ccccc1`, with -1.78% (inactive).
For `CC(=O)Nc1ccc(NC(=O)COC(=O)c2ccccc2C(=O)c2ccccc2)cc1`, the activation was 1.65% (inactive).
Then `CCOc1cc(NS(=O)(=O)c2ccc(OC)cc2)c(OCC)cc1NC(C)=O`, with 1.17% (inactive); and `CCc1nnc(NC(=O)CSc2nnnn2-c2cccc(C(C)=O)c2)s1`, with -1.47% (inactive).
Then `CC(C)(C)C(=O)OCc1nc(-c2ccc(O)c(O)c2)cs1`, with 170% (active); and `CC(C(=O)O)n1cnc2sc3c(c2c1=O)CCCC3` (configuration not stated), with -0.91% (inactive).
Then `Cc1ccc(CNC(=O)COC(=O)C2CCC2)cc1`, with 0.475% (inactive); and `CC(=O)Nc1ccc(S(=O)(=O)N2CCC(NC(=O)c3ccccc3)CC2)cc1`, with 1.32% (inactive).
Turning to `O=C(CN1CCN(S(=O)(=O)c2cccc(Cl)c2)CC1)N1CCCCC1`, the activation was -0.576% (inactive).
Next, `CC(C)(C)n1nc(Cc2cccc3ccccc23)c(C#N)c1N`: 0.111% (inactive).
Then `COc1ccc(S(=O)(=O)N2CCOCC2)cc1NC(=O)CSc1ncnc2ccccc12`, with -1.54% (inactive).
Then `CCOC(=O)c1cnc(Nc2nc3ccccc3o2)nc1CSC(=S)N1CCCCC1`, with 152% (active).
Regarding `O=C(/C=C/Sc1ncn[nH]1)c1ccc(Cl)cc1`, the activation was -3.23% (inactive).
As to `Cc1ccc(-c2nnc(-c3ccc(NC(=O)c4cccs4)cc3)o2)cc1`, the activation was 325% (active).
Next, `CC1=CC(C)(C)Nc2ccc(OC(=O)C(Cc3ccccc3)N3C(=O)C4CCCCC4C3=O)cc21` (configuration not stated): -1.34% (inactive).
Then `C=C(C)CNC(=S)Nc1ccc(S(=O)(=O)Nc2cnc3ccccc3n2)cc1`, with -2.1% (inactive).
Next, `O=C(Nc1ccc(N2CCN(C(=O)c3ccccc3)CC2)c(Cl)c1)c1cccnc1`: 0.424% (inactive); `CSc1ccc(/C=C/C(=O)NC23CC4CC(CC(C4)C2)C3)cc1`: 6.51% (inactive).
On to `N#Cc1cccc(NC(=O)COC(=O)c2ccccc2C(=O)c2ccc(Cl)c([N+](=O)[O-])c2)c1`, for which the activation was 105% (active).
Then `COc1cc(CC(=O)N/N=C/c2ccccc2)c([N+](=O)[O-])cc1OC`, with 0.0789% (inactive).
Then `CN1CCNC(=O)C1CC(=O)N1CC=C(c2ccc(F)cc2)CC1` (configuration not stated), with -1.29% (inactive).
Then `c1ccc(-c2ccc(OCCN3CCOCC3)cc2)cc1`, with 5.5% (inactive); and `COc1ccc(CN2C(=O)CN=C2Nc2ccc(C)cc2C)cc1`, with 1.91% (inactive); and `Cc1cc(C)nc(S/C=C/C(=O)c2ccccc2)n1`, with 64.1% (active).
